# Results from different studies.
# Each line is one published result; the experiments were not run side by side.
# FGFR3: Fibroblast growth factor receptor 3 (FGFR3, Homo sapiens, UniProt P22607)
# FGFR3 G697C: Fibroblast growth factor receptor 3 (FGFR3, Homo sapiens, UniProt P22607, G697C)
# FGFR3 K650E: Fibroblast growth factor receptor 3 (FGFR3, Homo sapiens, UniProt P22607, K650E)
SMILES,target,effect on,action,technique,concentration,measurement,result
CCOCCn1cc(C(=O)Nc2ccc(-n3nc(-c4cccnc4)cc3C(F)(F)F)cn2)ccc1=O,FGFR3,cell-free assay,,competition with immobilised ligand,1 µM,remaining binding,84%
C=CC(=O)Nc1cc(Nc2nccc(Nc3cc(Cl)c(F)cc3C(C)(C)O)n2)c(OC)cc1N1CC[C@@H](N(C)C)C1,FGFR3,enzyme activity,inhibitor,,1 µM,inhibition,4%
Cc1ccc(Nc2nccc(N(C)c3ccc4c(C)n(C)nc4c3)n2)cc1S(N)(=O)=O,FGFR3,enzyme activity,inhibitor,,0.3 µM,inhibition,66%
F[C@@H]1CCN(c2nccc(-c3cnn4ncccc34)n2)C1,FGFR3,binding,,,1 µM,remaining binding,100%
Cc1cc(C)c(-n2ccn3nc(-c4cccnc4)cc23)cc1NC(=O)c1cc(C#N)cc(S(F)(F)(F)(F)F)c1,FGFR3,cell-free assay,,competition with immobilised ligand,0.1 µM,remaining binding,95.6%
CN(C)c1ncc(F)c(-c2cnn3ncccc23)n1,FGFR3 G697C,binding,,,1 µM,remaining binding,100%
Cc1sc(C(=O)NC2COC2)cc1-n1cc(NC(=O)Nc2c(F)cccc2Cl)cn1,FGFR3,enzyme activity,inhibitor,,10 µM,remaining activity,137%
C[C@H](c1cccc(C#N)c1)n1cc(Cl)cc(C(N)=O)c1=N,FGFR3,cell-free assay,,competition with immobilised ligand,1 µM,remaining binding,88%
CC/C(=N\NC(=O)NCc1cccc(O)c1)c1ccc(O)c(C)c1O,FGFR3,enzyme activity,inhibitor,,0.1 µM,inhibition,2.2%
N[C@H]1CCN(c2nccc(-c3cnn4ncccc34)n2)C1,FGFR3,binding,,,1 µM,remaining binding,84%
O=C(CSc1nc2nccnc2c(=O)n1CCc1ccccc1)Nc1nccs1,FGFR3,enzyme activity,inhibitor,,10 µM,inhibition,8%
COc1cc2nccc(Oc3ccc(NC(=O)c4c5n(n(-c6ccc(F)cc6)c4=O)CCCC5)cc3)c2cc1OC,FGFR3,enzyme activity,inhibitor,,0.1 µM,inhibition,-4%
O=C1NC(=O)c2cc(Nc3ccc(F)cc3)c(Nc3ccc(F)cc3)cc21,FGFR3,cell-free assay,,,0.5 µM,remaining signal,99.7%
CCc1ccccc1C(=O)Nc1n[nH]c2c(C)c(F)c(C3C(C#N)=C(C)N(C)C(C)=C3C#N)cc12,FGFR3,cell-free assay,,competition with immobilised ligand,1 µM,remaining binding,93%
COc1cc2ncnc(Nc3ccc(Oc4ccccc4)cc3C)c2cc1OC,FGFR3 K650E,enzyme activity,inhibitor,,1 µM,inhibition,0%
Cc1cnc(NC2CCOCC2)nc1-n1cnc(C(=O)NC(CN)c2cc(F)cc(Cl)c2)c1 (centres unmarked),FGFR3,enzyme activity,inhibitor,radiometric,1 µM,remaining activity,100%
COc1cc2ncnc(Nc3ccc(F)c(Cl)c3)c2cc1OCCCN1CCOCC1,FGFR3,cell-free assay,,,0.5 µM,remaining signal,79.3%
O=C(Nc1cnn(-c2csc(C(=O)NC3COC3)c2)c1)Nc1c(F)cccc1Cl,FGFR3,enzyme activity,inhibitor,,5 µM,remaining activity,92%
CC(C)(O)[C@H]1CC[C@H](Nc2ccc3ncc(-c4cccc(C(F)(F)F)c4)n3n2)CC1,FGFR3,enzyme activity,inhibitor,,1 µM,remaining activity,102%
COc1ccc(COc2ccc(Cc3cnc(N)nc3N)cc2OC)cc1,FGFR3,cell-free assay,,,0.5 µM,remaining signal,105%
Cc1cc(NC(=O)c2cccc3cc(-c4cccc5[nH]nc(N)c45)ccc23)ccc1F,FGFR3,enzyme activity,inhibitor,,0.1 µM,activity vs control,98%
CNCc1ccc(-c2cc(-c3nc(-c4ccc(S(=O)(=O)C(C)C)cc4)cnc3N)on2)cc1,FGFR3,enzyme activity,inhibitor,,2 µM,inhibition,10%
C[C@@H]1CCN(c2nccc(-c3cnn4ncccc34)n2)C1,FGFR3 G697C,binding,,,1 µM,remaining binding,100%
Nc1ncnc2occ(-c3ccc(NC(=O)Nc4cc(C(F)(F)F)ccc4F)cc3)c12,FGFR3 G697C,cell-free assay,,,20 µM,remaining signal,1.1%
Cc1nc(Cc2cccc(C(F)(F)F)c2)sc1-c1ccc(C(N)=O)nc1,FGFR3,cell-free assay,,competition with immobilised ligand,1 µM,remaining binding,100%
Cc1ccc(NC(=O)c2ccc(CN3CCN(C)CC3)cc2)cc1Nc1nc(-c2cccnc2)cs1,FGFR3,cell-free assay,,,0.5 µM,remaining signal,94.3%
CNC(=O)c1cc(Oc2ccc(NC(=O)Nc3ccc(Cl)c(C(F)(F)F)c3)cc2)ccn1,FGFR3,enzyme activity,inhibitor,,0.3 µM,inhibition,32%
CCC(=O)N[C@H]1CC[C@@H](C(=O)N(C)c2ccc(-c3nc4ccccc4o3)cc2)C1,FGFR3,cell-free assay,,competition with immobilised ligand,1 µM,remaining binding,98%
COc1cc2ncnc(Nc3ccc(Oc4ccccc4)c(C)c3C)c2cc1OC,FGFR3 K650E,enzyme activity,inhibitor,,1 µM,inhibition,3%
CN(C)c1ncnc(-c2ccc3nc(Nc4cc(CN5CCN(C(=O)CC(F)(F)F)CC5)ccn4)[nH]c3c2)c1Cl,FGFR3,cell-free assay,,competition with immobilised ligand,1 µM,remaining binding,100%
Cc1ccc(NC(=O)c2ccc(C)c(C(F)(F)F)c2)cc1C#Cc1nn(C2CCC(O)CC2)c2ncnc(N)c12 (centres unmarked),FGFR3,cell-free assay,,,10 µM,remaining signal,3%
Cc1ccc(C(=O)Nc2ccc(CN3CCN(C)CC3)c(C(F)(F)F)c2)cc1C#Cc1cnc2cccnn12,FGFR3,cell-free assay,,,23.5 nM,remaining signal,62%
CO[C@@H](C)c1c(Nc2ccc([C@H](N(C)C(=O)C3CCS(=O)(=O)CC3)C(F)(F)F)cc2)cnc2cc(Cl)nn12,FGFR3 G697C,cell-free assay,,competition with immobilised ligand,1 µM,remaining binding,86%
CC(C)(C)c1nc2c(s1)c1nc(N)ncc1c1ccc(NS(=O)(=O)c3c(F)cccc3F)c(F)c12,FGFR3,enzyme activity,inhibitor,radiometric,1 µM,remaining activity,91%
Cc1cnn2ncc(-c3ccnc(N(C)C)n3)c2c1,FGFR3 G697C,binding,,,1 µM,remaining binding,82%
